Results as given in ChEMBL document CHEMBL4334471, “Discovery of 1,8-disubstituted-[1,2,3]triazolo[4,5-c]quinoline derivatives as a new class of Hippo signaling pathway inhibitors” (Bioorg Med Chem Lett, 2019).
Activity calls are given as the source filed them. The rule behind the calls is not given here.

Legend:
A549 [1] = test: Inhibition of hippo signalling protein in human A549 cells cotransfected with CTGF promoter-driven firefly luciferase and CMV promoter-driven renilla luciferase gene assessed as increase in CTGF expression at 10 uM incubated for 24 hrs by dual-luciferase gene assay relative to control
A549 [2] = test: Inhibition of hippo signalling protein in human A549 cells cotransfected with CTGF promoter-driven firefly luciferase and CMV promoter-driven renilla luciferase gene incubated for 24 hrs by dual-luciferase gene assay; format: cell-based
Summary of the method: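 Dual-luciferase reporter read-out in A549-CTGF cells after 24 h culture with compound. Firefly luciferase is expressed relative to DMSO-treated cells, set as 1. Screening used 10 µM. Values are mean ± SEM of three independent experiments.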

A549 [3] = test: Inhibition of hippo signalling protein in human A549 cells assessed as increase in CTGF mRNA expression level at 10 uM incubated for 24 hrs by qRT-PCR analysis; format: cell-based
Summary of the method: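 A549-CTGF cells were exposed to compound or 0.1% DMSO for 24 h before total RNA extraction. Endogenous CTGF mRNA was quantified by real-time PCR. Data were mean ± SEM (n=4) and compared by Student's t-test.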

[4] = target: Transcriptional coactivator YAP1 (Homo sapiens) (UniProt P46937); test: Induction of YAP nuclear translocation in human A549 cells at 10 uM incubated for 8 hrs by immunofluorescence based confocal microscopy; format: cell-based
Chain of Transcriptional coactivator YAP1 (Homo sapiens) (P46937 whole entry): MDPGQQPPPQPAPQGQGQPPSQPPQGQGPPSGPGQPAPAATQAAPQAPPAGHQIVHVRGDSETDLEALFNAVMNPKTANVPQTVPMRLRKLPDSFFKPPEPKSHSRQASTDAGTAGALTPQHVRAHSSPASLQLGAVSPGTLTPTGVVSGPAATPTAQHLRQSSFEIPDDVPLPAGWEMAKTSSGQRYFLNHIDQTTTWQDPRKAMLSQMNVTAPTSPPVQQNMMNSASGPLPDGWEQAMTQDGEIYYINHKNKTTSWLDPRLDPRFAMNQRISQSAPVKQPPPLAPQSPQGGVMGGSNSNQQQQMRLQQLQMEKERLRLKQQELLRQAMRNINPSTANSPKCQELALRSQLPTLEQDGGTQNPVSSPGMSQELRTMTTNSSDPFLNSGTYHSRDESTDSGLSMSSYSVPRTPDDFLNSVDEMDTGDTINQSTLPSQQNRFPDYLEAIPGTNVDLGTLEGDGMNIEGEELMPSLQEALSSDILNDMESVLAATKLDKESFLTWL
Summary of the method: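 A549-CTGF reporter cells were treated for 8 h at 10 µM, with 0.1% DMSO as vehicle control. Cells were then fixed, permeabilized and probed with anti-YAP antibody. DAPI stained the nuclei, and YAP localization was imaged by immunofluorescence.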

SMILES | fold change (FC) (A549 [1]) | other results
CC[C@H](c1ccccc1)n1nnc2cnc3ccc(-c4cnc5[nH]ccc5c4)cc3c21 | 3.72 | 
C[C@@H](c1ccccc1)n1nnc2cnc3ccc(-c4ccnc5[nH]ccc45)cc3c21 | 0.549 | 
C[C@@H](c1ccccc1)n1nnc2cnc3ccc(-c4ccnc(N)c4)cc3c21 | 2.01 | 
CN1C(=O)c2sccc2N(C)c2nc(Nc3ccc(S(N)(=O)=O)cc3)ncc21 | 4.92 | inhibition (A549 [2]): Dose-dependent effect; inhibition (A549 [3]): Active; Activity [4]: Active
COc1cccc([C@H](C)n2nnc3cnc4ccc(-c5cnc6[nH]ccc6c5)cc4c32)c1 | 3.13 | 
C[C@@H](c1ccccc1)n1nnc2cnc3ccc(-c4ccccc4)cc3c21 | 1.43 | 
COc1cccc([C@@H](C)n2nnc3cnc4ccc(-c5cnc6[nH]ccc6c5)cc4c32)c1 | 2.22 | 
C[C@@H](c1ccc(F)cc1)n1nnc2cnc3ccc(-c4cnc5[nH]ccc5c4)cc3c21 | 6.51 | 
C[C@@H](c1ccccc1)n1nnc2cnc3ccc(-c4ccc(Cl)nc4)cc3c21 | 1.24 | 
Cn1nnc2cnc3ccc(-c4cnc5[nH]ccc5c4)cc3c21 | 0.55 | 
C[C@@H](c1ccccc1)n1nnc2cnc3ccc(-c4ccc(C#N)nc4)cc3c21 | 1.94 | 
CC(C)n1nnc2cnc3ccc(-c4cnc5[nH]ccc5c4)cc3c21 | 3.38 | 
C[C@@H](c1ccccc1)n1nnc2cnc3ccc(-c4c[nH]c5ncccc45)cc3c21 | 1.11 | 
C[C@@H](c1ccccc1)n1nnc2cnc3ccc(-c4ccc(N(C)C)nc4)cc3c21 | 1.19 | 
C[C@@H](c1ccccc1)n1nnc2cnc3ccc(-c4ccc(N)c(Cl)c4)cc3c21 | 1.73 | 
COc1ccc(-c2ccc3ncc4nnn([C@@H](C)c5ccccc5)c4c3c2)cn1 | 0.996 | 
C[C@@H](c1cccc(F)c1)n1nnc2cnc3ccc(-c4cnc5[nH]ccc5c4)cc3c21 | 4.91 | 
C[C@@H](c1ccccc1)n1nnc2cnc3ccc(-c4ccc(N5CCOCC5)nc4)cc3c21 | 1.06 | 
C[C@H](c1cccc(F)c1)n1nnc2cnc3ccc(-c4cnc5[nH]ccc5c4)cc3c21 | 2.1 | 
C[C@@H](c1ccccc1)n1nnc2cnc3ccc(-c4ccc(N)cc4)cc3c21 | 2.24 | 
C[C@H](c1ccc(F)cc1)n1nnc2cnc3ccc(-c4cnc5[nH]ccc5c4)cc3c21 | 4.92 | 
C[C@@H](c1ccccc1)n1nnc2cnc3ccc(-c4ccc5[nH]ccc5c4)cc3c21 | 4.6 | 
C[C@H](c1ccccc1)n1nnc2cnc3ccc(-c4cnc5[nH]ccc5c4)cc3c21 | 8.1 | 
Fc1ccc(-n2nnc3cnc4ccc(-c5cnc6[nH]ccc6c5)cc4c32)cc1 | 3.44 | 
C[C@@H](c1ccccc1)n1nnc2cnc3ccc(-c4ccc(N)nc4)cc3c21 | 9.09 | 
C[C@@H](c1ccccc1)n1nnc2cnc3ccc(-c4cnc(N)nc4)cc3c21 | 3.49 | 
Fc1ccc(Cn2nnc3cnc4ccc(-c5cnc6[nH]ccc6c5)cc4c32)cc1 | 3.87 | 
CC[C@@H](c1ccccc1)n1nnc2cnc3ccc(-c4cnc5[nH]ccc5c4)cc3c21 | 8.06 | 
